UCH37 inh: inhibitors of human deubiquitinating enzyme UCH37. purified proteasome/UCH37, Ub-AMC cleavage fluorescence. inhibition, % (test concentration not listed). 330,000 compounds, 0.33% hits. AID 588478;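 active = mean inhibition over replicate wells above about 20%, limit read from the data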
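Material: human UCH37 enzyme supplied as purified proteasome complex / Amount: 0.15 nM proteasome as dispensed / Buffer or medium: pH 7.4 Tris-HCl (50 mM) with ovalbumin, ATP-MgCl2, DTT / Times: preincubation 30 min, reaction 25 min, room temperature / Technique: AMC fluorescence from Ub-AMC cleavage, excitation 355 nm, emission 460 nm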
M18AAP inhibitor: blocks P. falciparum M18 aspartyl aminopeptidase. recombinant PfM18AAP, H-Glu-NHMec fluorogenic cleavage. inhibition, % at 7.35 µM. 290,000 compounds, 1.2% hits. AID 1822;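 active = inhibition above the campaign mean inhibition over all tested compounds plus 3 SD, cut at about 28% in these data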
FAS TE block: blocks the thioesterase domain of human fatty acid synthase | P49327 | recombinant FAS-TE, OMFH fluorogenic substrate, fluorescence endpoint | inhibition, % at 15 µM | 360,000 compounds, 0.67% hits | AID 602261;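 active = compounds whose normalised, plate-corrected inhibition of enzyme fluorescence in the single-dose primary screen is 50% or more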
HDAC3 inhib: inhibitors of human histone deacetylase 3; O15379; recombinant HDAC3, fluorogenic peptide/trypsin coupled, fluorescence; inhibition, % at 8.3 µM; 320,000 compounds, 0.15% hits; in the data active = inhibition above about 26%, passing the limit was not always enough
Rtt109 Vps75: blocks Candida albicans Rtt109/Vps75 acetyltransferase activity. Q5AAJ8. purified Rtt109/Vps75, ThioGlo CoA-SH fluorescence, 4 h. inhibition, % at 34.9 µM. 330,000 compounds, 0.16% hits;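 active = inhibition of at least 50% in every replicate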
Target sequence (Q5AAJ8 whole entry, looked up): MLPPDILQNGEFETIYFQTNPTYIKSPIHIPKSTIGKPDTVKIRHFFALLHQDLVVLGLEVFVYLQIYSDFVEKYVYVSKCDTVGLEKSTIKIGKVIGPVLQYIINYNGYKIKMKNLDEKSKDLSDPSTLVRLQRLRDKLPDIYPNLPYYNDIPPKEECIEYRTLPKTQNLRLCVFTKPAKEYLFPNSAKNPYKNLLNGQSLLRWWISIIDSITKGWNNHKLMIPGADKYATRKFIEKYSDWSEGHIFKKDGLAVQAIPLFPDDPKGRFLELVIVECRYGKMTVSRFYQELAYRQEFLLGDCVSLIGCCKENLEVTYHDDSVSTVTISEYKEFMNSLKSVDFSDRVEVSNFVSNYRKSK
ALR H2O2 inh: blocks human ALR sulfhydryl oxidase activity; AID 485317; purified ALR, DTT oxidation, H2O2 HRP-luminol luminescence; inhibition, % (no concentration beside the values); 290,000 compounds, 3.8% hits; P55789;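 active = mean replicate inhibition above about 79%, with every replicate also reaching it, limit read from the data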
Target sequence (P55789 whole entry, looked up): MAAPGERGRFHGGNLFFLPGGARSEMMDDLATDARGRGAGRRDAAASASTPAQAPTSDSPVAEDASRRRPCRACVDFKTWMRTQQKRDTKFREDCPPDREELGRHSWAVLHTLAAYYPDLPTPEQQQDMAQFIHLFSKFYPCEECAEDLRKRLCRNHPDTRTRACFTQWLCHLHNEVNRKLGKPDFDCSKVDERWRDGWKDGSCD
Large screens that a line does not name were inactive; ! = not active in a repeat. Shown are actives, neighbours in structure and some others; about 4.6% of the full set was active somewhere.

COc1cccc(CNc2ccc3c(c2)nc(C)n3C)c1OC	ALR H2O2 inh 99.2
COc1ccc(C2C(C(N)=O)=C(C)Nc3nc(-c4ccccc4)nn32)cc1OC (centres undefined)	none
C=CCC(Nc1ccccc1)c1ccc(OC)c(OC)c1 (centres undefined)	ALR H2O2 inh 96.4 (no result: UCH37 inh, FAS TE block, Rtt109 Vps75)
NC(CO)C(=O)NNCc1ccc(O)c(O)c1O (centres undefined)	M18AAP inhibitor 29.0, Rtt109 Vps75 79.2!
Cc1cccc(NC(=S)NNC(=O)c2ccc(Br)o2)c1	ALR H2O2 inh 94
COc1ccc([C@@H]2[C@@H]3C(=O)N(C(C)(C)C)C(=O)[C@@H]3[C@]3(C)C(=O)N(c4ccc(C)cc4)C(=O)N23)cc1	none
CN(C(=O)c1ccc2c(c1)OCO2)C1(C)CCS(=O)(=O)C1 (centres undefined)	none (no result: M18AAP inhibitor)
CN(C)S(=O)(=O)c1cc(NC(=O)CN2CCN(c3ccc(O)cc3)CC2)ccc1Cl	ALR H2O2 inh 100
COCC(=O)Nc1ncc(S(=O)(=O)c2ccc([N+](=O)[O-])cc2)s1	none
CCOc1ccc(NC(=O)CS(=O)CC(=O)NC2CCCc3ccccc32)cc1 (centres undefined)	none (no result: ALR H2O2 inh)
O=C(NN=Cc1ccc(F)cc1)c1ccc(-n2cnnn2)cc1	none (no result: M18AAP inhibitor, FAS TE block, HDAC3 inhib, Rtt109 Vps75, ALR H2O2 inh)
COc1cc(OC)cc(C(=O)NC(=S)NNC(=O)c2cnccn2)c1	none (no result: UCH37 inh)
CCOC(=O)c1[nH]c2ccc(F)cc2c1N=C(C)N(CC)CC	ALR H2O2 inh 80
COc1ccccc1C=Nn1c(C)nnc1-n1nc(C)cc1C	none (no result: M18AAP inhibitor, FAS TE block, HDAC3 inhib, Rtt109 Vps75, ALR H2O2 inh)
CCCCN1/C(=C/c2ccc3ccccc3[n+]2CC)Sc2ccccc21	none (no result: HDAC3 inhib, ALR H2O2 inh)
Cn1cnc([N+](=O)[O-])c1SCC(=O)NN	ALR H2O2 inh 88
COCCNC(=O)COC(=O)CSCc1nc2ccccc2s1	ALR H2O2 inh 98
COc1ccc(N2CCN(c3ncccc3C#N)CC2)cc1	ALR H2O2 inh 97.3
O=C1CCCC(=NNC(=O)NC2CCCCC2)C1	none (no result: M18AAP inhibitor, FAS TE block, HDAC3 inhib, Rtt109 Vps75, ALR H2O2 inh)
CC1=C(C)/C(=N\OS(=O)(=O)c2ccccc2)C=CC1=O	Rtt109 Vps75 147 (no result: UCH37 inh)
Oc1ccc(-c2csc(Nc3ccc4c(c3)OCO4)n2)c(O)c1	none (no result: M18AAP inhibitor, HDAC3 inhib, ALR H2O2 inh)
CCOC(=O)N1CCC(NC(=O)CSCc2nc(-c3cccc(OC)c3)oc2C)CC1	ALR H2O2 inh 99
COc1ccc([C@@H]2[C@@H]3C(=O)N(C(C)(C)C)C(=O)[C@@H]3[C@]3(Cc4ccccc4)C(=O)N(c4ccc(C)cc4)C(=O)N23)cc1	none (no result: M18AAP inhibitor)
CN(C)CCn1c2c(c(SCC(=O)Nc3cccc4ccccc34)nc1=O)CCCC2	none (no result: M18AAP inhibitor, Rtt109 Vps75)
CC(Oc1ccc(C(C)(C)C)cc1)c1ccnc2nc(N=CN(C)C)nn12 (centres undefined)	none (no result: M18AAP inhibitor, FAS TE block, HDAC3 inhib, Rtt109 Vps75, ALR H2O2 inh)
CCc1ccc(-c2nc(CS(=O)CC(=O)NC3CC3)c(C)o2)cc1 (centres undefined)	ALR H2O2 inh 98.4
CCN1/C(=C/c2cccc[n+]2C)Sc2ccc(OC)cc21	ALR H2O2 inh 98 (no result: UCH37 inh)
O=C(Cc1ccc(Cl)cc1)NN=Cc1cccc(O)c1	none (no result: M18AAP inhibitor, FAS TE block, HDAC3 inhib, Rtt109 Vps75, ALR H2O2 inh)
Cc1cccc(COCC(CC(C)C)N2CCN(C(=O)c3ccc(C(F)(F)F)cc3)CCC2=O)c1 (centres undefined)	none
Cn1c(=O)c2c(ncn2Cc2ccc(Cl)cc2)n(C)c1=O	none
Cc1ccc(OCC(=O)NNC(=S)NC(=O)c2ccc(Br)o2)c(C)c1	ALR H2O2 inh 98
CCCCCC(=O)N/N=C/c1ccc(N(C)C)cc1	ALR H2O2 inh 90 (no result: UCH37 inh)
O=c1oc2ccccc2nc1C=C(O)/C=C\c1ccccc1	none (no result: M18AAP inhibitor, FAS TE block, HDAC3 inhib, Rtt109 Vps75, ALR H2O2 inh)
NNC(=O)CCc1nc2ccc(O)cc2[nH]1	ALR H2O2 inh 96 (no result: UCH37 inh)
COc1cc(NC(=S)NCc2cccnc2)c(OC)cc1Cl	Rtt109 Vps75 56 (no result: ALR H2O2 inh)
COc1ccc(S(=O)(=O)N/N=C/c2ccc(OCCN3CCOCC3)c(OC)c2)cc1	none (no result: UCH37 inh)
Cc1cccnc1Sc1c([N+](=O)[O-])ncn1C	none (no result: Rtt109 Vps75)
O=C1CN(C(=O)/C=C/c2cccc(Cl)c2)c2ccccc2N1	none
Oc1ccc(C2C[C@H]3CC[C@@H]2C3)cc1O (some centres undefined)	M18AAP inhibitor 82.7, ALR H2O2 inh 99.0
COc1ccc(-c2nc(CS(=O)CC(=O)NCCCN3CCCC3)c(C)o2)cc1OC (centres undefined)	ALR H2O2 inh 99
O=C(Cc1ccc(F)cc1)N1CCC(CC2CC(c3ccc(Cl)cc3)=NO2)(C(=O)NCC2CCCCC2)CC1 (centres undefined)	UCH37 inh 39
CCOc1ccc(N=Nc2c(N)[nH][nH]c2=O)cc1	ALR H2O2 inh 99

Source: PubChem BioAssay
